Molecules are shown by their SMILES. Non-standard residues stand in square brackets, D forms with d. Residues, ends and D or L forms follow the SMILES beside them. Nle = CCCC[C@H](N)C(=O)O

Test [1] deals with Melanocyte-stimulating hormone receptor (Rana pipiens). The experiment in a line: In vitro potency in frog (Rana pipiens) skin assay relative to alpha-MSH.
In a further test the test system is lizard. Kind of test: In vitro potency in lizard (Anolis carolinensis) skin bioassay relative to alpha-MSH. The format is functional. The method, boiled down:
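Isolated skins incubated in vitro with peptide across the full log dose-response range. Darkening from melanosome dispersion into melanophore dendrites is read as surface reflectance on a reflectometer and expressed as percent response versus the time-zero value. Each point is a mean ± SE of 6 or more skins. Potency is taken from the dose-response curves relative to α-MSH.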

Turning to `CCCC[C@H](NC(C)=O)C(=O)N[C@@H](CCC(=O)O)C(=O)N[C@@H](Cc1c[nH]cn1)C(=O)N[C@H](Cc1ccccc1)C(=O)N[C@@H](CCCN=C(N)N)C(=O)N[C@@H](Cc1c[nH]c2ccccc12)C(=O)N[C@@H](CCCCN)C(=O)NCC(=O)N1CCC[C@H]1C(=O)N[C@H](C(N)=O)C(C)C` (Ac-[Nle]EH[dF]RWKGPV-NH2), the results for the Activity (in test [1]; with lizard) were 0.8 and 8, respectively.

With `CCCC[C@H](NC(C)=O)C(=O)N[C@@H](CCC(=O)O)C(=O)N[C@@H](Cc1c[nH]cn1)C(=O)N[C@H](Cc1ccccc1)C(=O)N[C@@H](CCCN=C(N)N)C(=O)N[C@@H](Cc1c[nH]c2ccccc12)C(=O)N[C@@H](CCN)C(N)=O`, the Activity came out at 0.9 in test [1] and 10 in the test with lizard.

Consider `CCCC[C@H](NC(C)=O)C(=O)N[C@@H](CC(=O)O)C(=O)N[C@@H](Cc1c[nH]cn1)C(=O)N[C@H](Cc1ccccc1)C(=O)N[C@@H](CCCN=C(N)N)C(=O)N[C@@H](Cc1c[nH]c2ccccc12)C(=O)N[C@@H](CCCCN)C(=O)NCC(=O)N1CCC[C@H]1C(=O)N[C@H](C(N)=O)C(C)C` (Ac-[Nle]DH[dF]RWKGPV-NH2), for which the Activity was 1 in test [1] and 10 in the test on lizard.

With `CCCC[C@H](NC(C)=O)C(=O)N[C@@H](CCC(=O)O)C(=O)N[C@@H](Cc1c[nH]cn1)C(=O)N[C@H](Cc1ccccc1)C(=O)N[C@@H](CCCN=C(N)N)C(=O)N[C@@H](Cc1c[nH]c2ccccc12)C(=O)N[C@@H](CCCCN)C(N)=O`, the Activity in test [1] came out at 0.2; in the test with lizard it was 8.

Regarding `CCCC[C@H](NC(C)=O)C(=O)N[C@@H](CCC(=O)O)C(=O)N[C@@H](Cc1c[nH]cn1)C(=O)N[C@H](Cc1ccccc1)C(=O)N[C@@H](CCCN=C(N)N)C(=O)N[C@@H](Cc1c[nH]c2ccccc12)C(=O)N[C@@H](CCCN)C(N)=O`, the Activity in test [1] amounted to 0.6; in the test on lizard it was 8.

The compound `CCCC[C@H](NC(C)=O)C(=O)N[C@@H](CC(=O)O)C(=O)N[C@@H](Cc1c[nH]cn1)C(=O)N[C@H](Cc1ccccc1)C(=O)N[C@@H](CCCN=C(N)N)C(=O)N[C@@H](Cc1c[nH]c2ccccc12)C(=O)N[C@@H](CCCCN)C(N)=O` showed an Activity in the test with lizard of 8.

Compound `CCCC[C@H](NC(C)=O)C(=O)N[C@@H](CC(=O)O)C(=O)N[C@@H](Cc1c[nH]cn1)C(=O)N[C@@H](Cc1ccccc1)C(=O)N[C@@H](CCCN=C(N)N)C(=O)N[C@@H](Cc1c[nH]c2ccccc12)C(=O)N[C@@H](CCCCN)C(N)=O` had an Activity in the test on lizard of 0.08.

As for `CCCC[C@H](NC(=O)[C@H](CO)NC(=O)[C@H](Cc1ccc(O)cc1)NC(=O)[C@H](CO)NC(C)=O)C(=O)N[C@@H](CCC(=O)O)C(=O)N[C@@H](Cc1c[nH]cn1)C(=O)N[C@H](Cc1ccccc1)C(=O)N[C@@H](CCCN=C(N)N)C(=O)N[C@@H](Cc1c[nH]c2ccccc12)C(=O)N[C@@H](CCCCN)C(=O)NCC(=O)N1CCC[C@H]1C(=O)N[C@H](C(N)=O)C(C)C` (Ac-SYS[Nle]EH[dF]RWKGPV-NH2), the results for the Activity (in test [1]; in the test on lizard) were 6 and 8, respectively.

As for `CCCC[C@H](NC(C)=O)C(=O)N[C@@H](CC(=O)O)C(=O)N[C@@H](Cc1c[nH]cn1)C(=O)N[C@H](Cc1ccccc1)C(=O)N[C@@H](CCCN=C(N)N)C(=O)N[C@@H](Cc1c[nH]c2ccccc12)C(=O)N[C@@H](CN)C(N)=O`, the figures for the Activity (in test [1]; with lizard) were 0.2 and 8, respectively.

`CCCC[C@H](NC(C)=O)C(=O)N[C@@H](CCC(=O)O)C(=O)N[C@@H](Cc1c[nH]cn1)C(=O)N[C@@H](Cc1ccccc1)C(=O)N[C@@H](CCCN=C(N)N)C(=O)N[C@@H](Cc1c[nH]c2ccccc12)C(=O)N[C@@H](CCCCN)C(N)=O`: the values for the Activity (in test [1]; in the test with lizard) were 0.001 and 0.08, respectively.

Regarding `CCCC[C@H](NC(=O)[C@H](CO)NC(=O)[C@H](Cc1ccc(O)cc1)NC(=O)[C@H](CO)NC(C)=O)C(=O)N[C@@H](CC(=O)O)C(=O)N[C@@H](Cc1c[nH]cn1)C(=O)N[C@H](Cc1ccccc1)C(=O)N[C@@H](CCCN=C(N)N)C(=O)N[C@@H](Cc1c[nH]c2ccccc12)C(=O)N[C@@H](CCCCN)C(=O)NCC(=O)N1CCC[C@H]1C(=O)N[C@H](C(N)=O)C(C)C` (Ac-SYS[Nle]DH[dF]RWKGPV-NH2), the values for the Activity (in test [1]; in the test with lizard) were 9 and 8, respectively.

Turning to `CCCC[C@H](NC(C)=O)C(=O)N[C@@H](CC(=O)O)C(=O)N[C@@H](Cc1c[nH]cn1)C(=O)N[C@H](Cc1ccccc1)C(=O)N[C@@H](CCCN=C(N)N)C(=O)N[C@@H](Cc1c[nH]c2ccccc12)C(=O)N[C@@H](CCN)C(N)=O`, the Activity in test [1] came out at 0.9; in the test on lizard, 50.

Take `CCCC[C@H](NC(C)=O)C(=O)N[C@@H](CC(=O)O)C(=O)N[C@@H](Cc1c[nH]cn1)C(=O)N[C@H](Cc1ccccc1)C(=O)N[C@@H](CCCN=C(N)N)C(=O)N[C@@H](Cc1c[nH]c2ccccc12)C(=O)N[C@@H](CCCN)C(N)=O`: the Activity in test [1] was determined as 0.9; with lizard, 10.

On to `CCCC[C@H](NC(C)=O)C(=O)N[C@@H](CC(=O)O)C(=O)N[C@@H](Cc1c[nH]cn1)C(=O)N[C@H](Cc1ccccc1)C(=O)N[C@@H](CCCN=C(N)N)C(=O)N[C@@H](Cc1c[nH]c2ccccc12)C(=O)NCC(N)=O`, for which the Activity in test [1] is 0.1; with lizard, 8.
